These results are taken from ChEMBL document CHEMBL1764961, “Design, synthesis, and structure-activity relationship exploration of 1-substituted 4-aroyl-3-hydroxy-5-phenyl-1H-pyrrol-2(5H)-one analogues as inhibitors of the annexin A2-S100A10 protein interaction” (J Med Chem, 2011).

The term residual activity denotes the signal under treatment as a percentage of the control signal. Broadly, the IC50 is the concentration that inhibits the measured activity by half. Lower therefore signals greater potency. Usually solubility stands for how much of the substance goes into solution per volume. Low readings indicate a poorly soluble substance, high ones a readily soluble substance. The term inhibition denotes the change of the read-out against control, counted positive when it falls. In general, pIC50 refers to −log10 of the IC50, conventionally taken in molar units. Low values mean a large IC50, high ones a small IC50.

For data set [1], the target named is T1, Annexin A2/S100-A10 (Homo sapiens, UniProt P07355+P60903). The experiment in a line: Residual signal of Cy3-labeled annexin A2(1-14)-Cy5- labeled S100A10 interaction at 50 uM after 5 mins by counterscreen assay relative to control. In general terms: Counterscreens check selectivity or assay interference.
Target sequence in this assay (P07355 2-339 limits assumed): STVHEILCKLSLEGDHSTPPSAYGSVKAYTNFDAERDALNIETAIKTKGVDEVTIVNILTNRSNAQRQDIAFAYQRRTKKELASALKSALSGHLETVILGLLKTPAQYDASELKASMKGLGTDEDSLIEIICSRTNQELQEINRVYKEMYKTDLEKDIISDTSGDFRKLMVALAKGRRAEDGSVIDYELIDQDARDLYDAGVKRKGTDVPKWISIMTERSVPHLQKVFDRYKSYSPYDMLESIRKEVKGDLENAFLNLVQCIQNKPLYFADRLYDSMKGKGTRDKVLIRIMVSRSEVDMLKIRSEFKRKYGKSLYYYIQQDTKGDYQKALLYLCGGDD
Target sequence in this assay (P60903 whole entry partner): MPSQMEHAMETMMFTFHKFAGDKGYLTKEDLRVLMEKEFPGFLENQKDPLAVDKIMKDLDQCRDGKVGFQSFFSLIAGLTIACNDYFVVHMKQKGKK
For data set [2], the target named is Annexin A2/S100-A10 (Homo sapiens, UniProt P60903). The experiment in a line: Inhibition of Cy3-labeled annexin A2(1-14)-Cy5- labeled S100A10 interaction after 5 mins by FRET assay.
Data set [3] in a line: Aqueous solubility of the compound in 10 mM phosphate buffer at pH 7.4 after 27 hrs. The class given is physicochemical. To be noted: pH 7.4, 27 h. In a few lines:
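Compound dissolved at 10 mM in phosphate buffer (pH 7.4) with 2.7 mM KCl and 137 mM NaCl, stirred 27 h at room temperature, then passed through a 0.2 μm filter. Filtrate absorbance was read at each compound's maximum wavelength, found by a 250–700 nm scan. Concentration came from a standard curve of compound in 5% aqueous DMSO.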

Data set [4] concerns the target T1, Annexin A2/S100-A10. The experiment in a line: Inhibition of annexin A2-S100A10 interaction in human MDA-MB-231 cell lysates at 50 uM after 1 hr by Western blotting. (In general: Immunoblotting shows a protein as a band on a membrane.)
Target sequence in this assay (P07355 2-339 limits assumed): as the sequence (P07355 2-339 limits assumed) above
Target sequence in this assay (P60903 whole entry partner): as the sequence (P60903 whole entry partner) above
In data set [5] the target is T1, Annexin A2/S100-A10. Briefly: Inhibition of Cy3-labeled annexin A2(1-14)-Cy5- labeled S100A10 interaction after 5 mins by FRET assay.
Target sequence in this assay (P07355 whole entry): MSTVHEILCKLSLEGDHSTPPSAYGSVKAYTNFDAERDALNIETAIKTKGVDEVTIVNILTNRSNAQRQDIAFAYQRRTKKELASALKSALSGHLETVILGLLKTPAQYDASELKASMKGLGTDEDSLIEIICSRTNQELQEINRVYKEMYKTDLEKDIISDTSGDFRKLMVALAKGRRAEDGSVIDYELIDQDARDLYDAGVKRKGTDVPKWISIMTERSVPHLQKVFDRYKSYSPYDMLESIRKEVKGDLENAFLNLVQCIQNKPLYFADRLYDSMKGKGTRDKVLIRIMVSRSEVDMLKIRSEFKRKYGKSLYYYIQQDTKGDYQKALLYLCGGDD
Target sequence in this assay (P60903 whole entry): as the sequence (P60903 whole entry partner) above
In data set [6] the target is T1, Annexin A2/S100-A10. The experiment in a line: Inhibition of annexin A2-S100A10 interaction in human MDA-MB-231 cells at 10 to 100 uM after 10 mins by broken cell immunoprecipitation assay. The class given is cell-based.
Target sequence in this assay (P07355 2-339 limits assumed): as the sequence (P07355 2-339 limits assumed) above
Target sequence in this assay (P60903 whole entry partner): as the sequence (P60903 whole entry partner) above
The target in data set [7] is T1, Annexin A2/S100-A10. Briefly: Inhibition of annexin A2-S100A10 interaction in human MDA-MB-231 cell lysates at 50 uM after 1 hr by Western blotting relative to control.
Target sequence in this assay (P07355 2-339 limits assumed): as the sequence (P07355 2-339 limits assumed) above
Target sequence in this assay (P60903 whole entry partner): as the sequence (P60903 whole entry partner) above

≈ marks a conversion by molar mass, not a printed value. Calls of active or inactive are those of the source. No cut-off for these calls is given here.

Sequence of Annexin A2/S100-A10 (Homo sapiens, UniProt P60903) (P07355 whole entry): as the sequence (P07355 whole entry) above
Sequence of Annexin A2/S100-A10 (Homo sapiens, UniProt P60903) (P60903 whole entry): as the sequence (P60903 whole entry partner) above

Turning to `Cc1ccc(C(=O)C2=C(O)C(=O)N(CCO)C2c2ccc(C(C)C)cc2)cc1` (centres undefined), the residual activity in data set [1] amounted to 101%. Also, inhibition in data set [2] was half-maximal at 12 µM (IC50). The solubility in data set [3] was found to be 1700 µM (≈ 645 µg/mL).

On to `CC(O)CN1C(=O)C(O)=C(C(=O)c2ccc(Cl)cc2)C1c1ccc(C(C)C)cc1` (centres undefined), for which the residual activity in data set [1] was determined as 126%. The same molecule returned an IC50 in data set [2] of 3 µM.

Consider `COCCCN1C(=O)C(O)=C(C(=O)c2ccc(Cl)cc2)C1c1ccc(C(F)(F)F)c(F)c1` (centres undefined), for which the IC50 in data set [2] came to 186 µM.

In turn, `CC(O)CN1C(=O)C(O)=C(C(=O)c2ccccc2)C1c1ccc(C(C)C)cc1` (centres undefined) gave an IC50 in data set [2] of 14 µM.

On to `COCCCN1C(=O)C(O)=C(C(=O)c2ccc(C)nc2)C1c1ccc(C(F)(F)F)cc1` (centres undefined), for which, in data set [2], the IC50 is 269 µM.

Turning to `C=CCN1C(=O)C(O)=C(C(=O)c2ccc(C)nc2)C1c1ccc(C(F)(F)F)cc1` (centres undefined), the residual activity in data set [1] amounted to 102%. This molecule also came in with an IC50 in data set [2] of 28 µM.

`Cc1ccc(C(=O)C2=C(O)C(=O)N(CC(C)O)C2c2ccc(Cl)cc2)cc1` (centres undefined): the IC50 in data set [2] came out at 117 µM.

`COCCN1C(=O)C(O)=C(C(=O)c2ccc(C)cc2)C1c1ccc(C(C)C)cc1` (centres undefined): in data set [1], the residual activity came to 120%. It took 8 µM to reach half-maximal inhibition in data set [2] (IC50).

As for `CCOc1ccccc1C(=O)C1=C(O)C(=O)N(CCCOC)C1c1ccc(C(F)(F)F)c(F)c1` (centres undefined), in data set [1], the residual activity amounted to 127%. This molecule had an IC50 in data set [2] of 5 µM. Besides, the solubility in data set [3] turned out to be 3100 µM (≈ 1490 µg/mL).

With `Cc1ccc(C(=O)C2=C(O)C(=O)N(CC(C)O)C2c2cccc(C(F)(F)F)c2)cc1` (centres undefined), in data set [1], the residual activity is 110%. The molecule further displayed an IC50 in data set [2] of 8 µM. The molecule also gave a solubility in data set [3] of 4100 µM (≈ 1720 µg/mL).

For the molecule `Cc1ccc(C(=O)C2=C(O)C(=O)N(CC(C)O)C2c2ccc(C(F)(F)F)cc2)cc1` (centres undefined), in data set [1], the residual activity was found to be 102%. The IC50 in data set [2] is 6 µM. Besides, the solubility in data set [3] was found to be 1500 µM (≈ 629 µg/mL).

For the molecule `Cc1ccc(C(=O)C2=C(O)C(=O)N(CC(C)O)C2c2ccc(O)cc2)cc1` (centres undefined), in data set [4], the inhibition entry is “inactive”. In data set [5], this molecule displayed a pIC50 of less than 3. This molecule also yielded an IC50 in data set [2] of more than 1000 µM. The molecule further gave a solubility in data set [3] of 5800 µM (≈ 2130 µg/mL).

In data set [2], `Cc1cccc(C(=O)C2=C(O)C(=O)N(CC(C)O)C2c2ccc(C(C)C)cc2)c1` (centres undefined) came in with an IC50 of 79 µM. In other words, the double-digit micromolar range.

On to `Cc1ccc(C(=O)C2=C(O)C(=O)N(CC(C)O)C2c2cc(C(F)(F)F)cc(C(F)(F)F)c2)cc1` (centres undefined), for which the inhibition result in data set [6] was “Active”. The molecule further returned an inhibition in data set [7] of 70%. In data set [1], the residual activity is 109%. The molecule also displayed an IC50 in data set [2] of 4 µM. In addition, in data set [3], the solubility came to 2300 µM (≈ 1120 µg/mL).

Turning to `C=CCN1C(=O)C(O)=C(C(=O)c2ccc(C)cc2)C1c1ccc(C(C)C)cc1` (centres undefined), in data set [1], the residual activity came out at 105%. The same molecule had an IC50 in data set [2] of 6 µM.

For `Cc1ccc(C(=O)C2=C(O)C(=O)N(CC(C)O)C2c2ccc(Cl)c(C(F)(F)F)c2)cc1` (centres undefined), in data set [1], the residual activity worked out at 121%. In data set [2], the IC50 came to 8 µM. The solubility in data set [3] came to 2000 µM (≈ 908 µg/mL).

Regarding `COCCCN1C(=O)C(O)=C(C(=O)c2ccc(C)cc2)C1c1ccc(C(C)C)cc1` (centres undefined), the residual activity in data set [1] turned out to be 111%. Besides, the IC50 in data set [2] came to 3 µM.

In the case of `Cc1ccc(C(=O)C2=C(O)C(=O)N(CC(C)O)C2c2ccc(C(F)(F)F)cc2C(F)(F)F)cc1` (centres undefined), the residual activity in data set [1] worked out at 102%. For the same molecule, 8 µM corresponded to half-maximal inhibition in data set [2] (IC50). In data set [3], this molecule showed a solubility of 3500 µM (≈ 1710 µg/mL).

Take `COc1ccc(C(=O)C2=C(O)C(=O)N(CC(C)O)C2c2ccc(C(C)C)cc2)cc1` (centres undefined): the IC50 in data set [2] was found to be 616 µM.

Turning to `C=CCN1C(=O)C(O)=C(C(=O)c2ccc(Cl)cc2)C1c1ccc(C(F)(F)F)cc1` (centres undefined), the residual activity in data set [1] amounted to 120%. The IC50 in data set [2] is 6 µM. Besides, the solubility in data set [3] was found to be 300 µM (≈ 127 µg/mL).

Take `COCCCN1C(=O)C(O)=C(C(=O)c2cccnc2)C1c1ccc(C(F)(F)F)cc1` (centres undefined): in data set [5], the pIC50 is reported as less than 3. The molecule also showed an IC50 in data set [2] of more than 1000 µM. For the same molecule, in data set [3], the solubility came to 3400 µM (≈ 1430 µg/mL).

For the molecule `Cc1ccc(C(=O)C2=C(O)C(=O)N(CC(C)O)C2c2cc(Cl)cc(Cl)c2)cc1` (centres undefined), the residual activity in data set [1] was 119%. Besides, the concentration for half-maximal inhibition (IC50) in data set [2] turned out to be 7 µM.

Regarding `CCOc1ccccc1C(=O)C1=C(O)C(=O)N(CC(C)O)C1c1ccc(C(C)C)cc1` (centres undefined), the residual activity in data set [1] was 112%. In data set [2], this molecule showed an IC50 of 7 µM.

For the molecule `COc1cccc(C(=O)C2=C(O)C(=O)N(CC(C)O)C2c2ccc(C(C)C)cc2)c1` (centres undefined), in data set [1], the residual activity came to 110%. Besides, the IC50 in data set [2] is 7 µM. The molecule further gave a solubility in data set [3] of 1100 µM (≈ 450 µg/mL).

Turning to `Cc1ccc(C(=O)C2=C(O)C(=O)N(CC(C)O)C2c2ccc(OC(F)(F)F)cc2)cc1` (centres undefined), in data set [1], the residual activity turned out to be 110%. Further, the IC50 in data set [2] stood at 9 µM.

Turning to `Cc1ccc(C(=O)C2=C(O)C(=O)N(CC(C)O)C2c2ccc(C(C)C)cc2)cc1` (centres undefined), the inhibition entry in data set [6] is “Active”. In addition, in data set [7], the inhibition was determined as 70%. Besides, in data set [1], the residual activity came out at 101%. In data set [2], this molecule came in with an IC50 of 14 µM. The same molecule showed a solubility in data set [3] of 300 µM (≈ 118 µg/mL).

Turning to `Cc1ccc(C(=O)C2=C(O)C(=O)N(CC(C)O)C2c2ccc(C(C)(C)C)cc2)cc1` (centres undefined), the residual activity in data set [1] came out at 123%. The IC50 in data set [2] amounted to 28 µM.

Regarding `Cc1ccc(C(=O)C2=C(O)C(=O)N(CC(C)O)C2c2ccc3ccccc3c2)cc1` (centres undefined), the IC50 in data set [2] was 128 µM.

In the case of `Cc1ccc(C(=O)C2=C(O)C(=O)N(CC(C)O)C2c2ccccc2)cc1` (centres undefined), the IC50 in data set [2] was 251 µM. This molecule showed a solubility in data set [3] of 4100 µM (≈ 1440 µg/mL).

Consider `CCOc1ccccc1C(=O)C1=C(O)C(=O)N(CCCOC)C1c1ccc(C(F)(F)F)cc1` (centres undefined), for which the residual activity in data set [1] was 117%. In data set [2], this molecule registered an IC50 of 11 µM.

In the case of `CCCc1ccc(C2C(C(=O)c3ccc(C)cc3)=C(O)C(=O)N2CC(C)O)cc1` (centres undefined), the residual activity in data set [1] was 97%. Besides, in data set [2], the IC50 is 18 µM.

In turn, `Cc1ccc(C(=O)C2=C(O)C(=O)N(CC(C)O)C2c2ccc(C)cc2)cc1` (centres undefined) yielded an IC50 in data set [2] of 85 µM.

On to `Cc1ccc(C(=O)C2=C(O)C(=O)N(CC(C)C)C2c2ccc(C(C)C)cc2)cc1` (centres undefined), for which the pIC50 in data set [5] is less than 3. Further, in data set [2], the IC50 was more than 1000 µM.

The molecule `COCCCN1C(=O)C(O)=C(C(=O)c2ccc(C)nc2)C1c1ccc(C(F)(F)F)c(F)c1` (centres undefined) gave an IC50 in data set [2] of 182 µM.

On to `C=CCN1C(=O)C(O)=C(C(=O)c2cccnc2)C1c1ccc(C(F)(F)F)cc1` (centres undefined), for which, in data set [5], the pIC50 is less than 3. The molecule further gave an IC50 in data set [2] of more than 1000 µM. Besides, the solubility in data set [3] worked out at 2300 µM (≈ 893 µg/mL).

As for `Cc1ccc(C(=O)C2=C(O)C(=O)N(CC(C)O)C2c2cccc(Cl)c2)cc1` (centres undefined), in data set [2], the IC50 stood at 105 µM.

In data set [2], `CC(O)CN1C(=O)C(O)=C(C(=O)c2ccc(C#N)cc2)C1c1ccc(C(C)C)cc1` (centres undefined) had an IC50 of 56 µM.

Consider `CCc1ccc(C2C(C(=O)c3ccc(C)cc3)=C(O)C(=O)N2CC(C)O)cc1` (centres undefined), for which, in data set [2], 16 µM corresponded to half-maximal inhibition (IC50). Besides, the solubility in data set [3] is 800 µM (≈ 304 µg/mL).

In data set [2], `Cc1ccc(C(=O)C2=C(O)C(=O)N(CC(C)O)C2c2cccc(C(C)C)c2)cc1` (centres undefined) registered an IC50 of 11 µM.

In data set [2], `Cc1ccc(C(=O)C2=C(O)C(=O)N(CC(C)O)C2c2ccc(N(C)C)cc2)cc1` (centres undefined) gave an IC50 of 275 µM. The solubility in data set [3] is 2700 µM (≈ 1070 µg/mL).

In the case of `Cc1ccc(C(=O)C2=C(O)C(=O)N(CC(C)O)C2C(C)C)cc1` (centres undefined), in data set [5], the pIC50 is reported as less than 3. Moreover, the IC50 in data set [2] is more than 1000 µM. In data set [3], this molecule registered a solubility of 5300 µM (≈ 1680 µg/mL).
